Assay type in all cases: functional
Experiment [1] is filed under the species Mus musculus. In words: In vitro bone-resorbing activity was examined in fetal mouse calvaria prelabeled with 45Ca at 12 nM concentration. An outline of the steps: (§1)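 Paired half fetal mouse calvaria, split along the midsagittal suture, were precultured 24 h at 37 °C under 5% CO₂ in air in BGJ medium containing 1 mg/mL bovine serum albumin. Halves were then moved to fresh medium with or without derivative for 6 more days. Bones were digested overnight in HCl, and ⁴⁵Ca in the medium and bone was counted. ⁴⁵Ca release % = medium/(medium+bone)×100, reported as treated/control ratio. Student's t test.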

For experiment [2], the species on record is Mus musculus. The experiment in a line: In vitro bone-resorbing activity was examined in fetal mouse calvaria prelabeled with 45Ca at 1.2 nM concentration. A digest of the protocol:
as §1

Experiment [3] is filed under the species Mus musculus. The experiment in a line: In vitro bone-resorbing activity was examined in fetal mouse calvaria prelabeled with 45Ca at 120 nM concentration. A digest of the protocol: as §1
The species named for experiment [4] is Mus musculus. In words: In vitro bone-reabsorbing activity was examined in fetal mouse calvaria prelabeled with 45 Ca at 12 nM concentration, Ca release. An outline of the steps:
as §1

The species named for experiment [5] is Mus musculus. In words: In vitro bone-reabsorbing activity was examined in fetal mouse calvaria prelabeled with 45 Ca at 120 nM concentration, Ca release. An outline of the steps: as §1
For experiment [6], the species on record is Mus musculus. In words: In vitro bone-reabsorbing activity was examined in fetal mouse calvaria prelabeled with 45 Ca at 1.2 nM concentration, Ca release. A digest of the protocol: as §1

Values joined by “and” are separate entries in the source; they are usually repeats but may differ in a detail not shown here. Equal entries are not always repeated.

On to `C[C@H](CCCC(C)(C)O)C1CCC2/C(=C/c3occ4c3CC(O)CC4)CCCC21C` (stereo partly drawn), for which the T/C in the experiment filed under Mus musculus [1] is 1.63; in the experiment listed under Mus musculus [2], 1.05 and 0.98; in the experiment listed under Mus musculus [3] it was 2.64.
With `C[C@H](CCCC(C)(C)O)C1CCC2/C(=C/C3OOCC4=C3C[C@@H](O)CC4)CCCC21C` (stereo partly drawn), the T/C in the experiment filed under Mus musculus [4] is listed as 1.61; in the experiment listed under Mus musculus [5] it was 2.43.
Take `C=C1CC[C@H](O)C/C1=C/C=C1\CCC[C@]2(C)[C@@H]([C@H](C)CCCC(C)(C)O)CC[C@@H]12` [CALCIFEDIOL ANHYDROUS]: the figures for the T/C in the experiment filed under Mus musculus [4], in the experiment listed under Mus musculus [5] and in the experiment listed under Mus musculus [6] were 1.33, 1.74 and 1, respectively.
